# Measurements taken from ChEMBL document CHEMBL2401617, “Synthesis and biological evaluation of some novel thiazole compounds as potential anti-inflammatory agents” (2013).
# How the values were obtained:
# Format in all cases: functional
# Rattus norvegicus [1] = experiment: Antiinflammatory activity in albino Wistar rat assessed as inhibition of carrageenan-induced paw oedema at 10 mg/kg, po administered 1 hr prior to carrageenan challenge measured at 4 hrs by plethysmometeric analysis relative to control
# Outline: (§1)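 Albino Wistar rats of either sex (130–150 g), 6 per group, fasted 12 h with water ad libitum. Indomethacin 10 mg/kg was given orally in 1 ml 20% v/v DMSO; controls received vehicle. One hour later, 0.1 ml 1% w/v carrageenan in 0.9% saline was injected subplantar into the left hind paw. Paw volume was read by plethysmometer at 0 and 1–4 h. % inhibition = [1 − (Vt/Vc)] × 100.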
# Rattus norvegicus [2] = experiment: Antiinflammatory activity in albino Wistar rat assessed as inhibition of carrageenan-induced paw oedema at 10 mg/kg, po administered 1 hr prior to carrageenan challenge measured at 3 hrs by plethysmometeric analysis relative to control; outline: as §1
# Rattus norvegicus [3] = experiment: Antiinflammatory activity in albino Wistar rat assessed as inhibition of carrageenan-induced paw oedema at 10 mg/kg, po administered 1 hr prior to carrageenan challenge measured at 2 hrs by plethysmometeric analysis relative to control; outline: as §1
# Rattus norvegicus [4] = experiment: Antiinflammatory activity in albino Wistar rat assessed as inhibition of carrageenan-induced paw oedema at 10 mg/kg, po administered 1 hr prior to carrageenan challenge measured at 1 hr post carrageenan challenge by plethysmometeric analysis relative to control; outline: as §1
compound,measurement,setting,value
COc1ccc2c(c1)c(CC(=O)O)c(C)n2C(=O)c1ccc(Cl)cc1 [INDOMETHACIN],inhibition in vivo at 10 mg/kg,Rattus norvegicus [1],91.3%
same,inhibition in vivo at 10 mg/kg,Rattus norvegicus [2],75.5%
same,inhibition in vivo at 10 mg/kg,Rattus norvegicus [3],45.1%
same,inhibition in vivo at 10 mg/kg,Rattus norvegicus [4],10.5%
